Laboratory results published in publication PMC3579011 (Molecular cancer research : MCR, 2012).
Positions of bridges follow the written chain, without caps; N, C: chain ends. No end group written: not given here.

What was measured:
DU145 cells [1] = experiment: LDH release cytotoxicity assay, DU145; type: cell-based
[2] = tested on: primary human bladder epithelial cells (HBEC); experiment: LDH release cytotoxicity assay, primary bladder epithelial cells; type: cell-based; conditions: CLT1 75 µg/ml, 24 hours
Method in brief: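 Primary human bladder epithelial cells were kept in serum-free Prostalife basal medium with supplements at 37°C and 5% CO2, and treated at about 50% confluence. Peptide diluted in water was added for 24 h in 2% serum alone, or with fibronectin or fibrinogen. Cell death was read as LDH release, expressed as a percentage of maximal release from camptothecin plus 100 nmol/L staurosporine.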

[3] = tested on: bladder tumor cells (J82, T24, UMUC3, TCCSUP); experiment: LDH release cytotoxicity assay, bladder tumor cells; type: cell-based; conditions: CLT1 75 µg/ml, 24 hours; even in the presence of urine
[4] = tested on: 786-0 kidney cancer cells; experiment: CLT1-induced cell death, 786-0; type: cell-based, human
[5] = tested on: cathepsin D (lysosome leakage) in DU145, UMUC3 and J82 tumor cells; experiment: Cathepsin D in cytosolic fraction; type: cell-based, human; conditions: CLT1 75 µg/ml, 24 hours
Method in brief: (§1)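 Cells were lysed by subcellular protein fractionation to obtain the cytoplasmic fraction, or in 2× SDS sample buffer. Proteins were run on SDS-PAGE and transferred to PVDF, with 0.05% Ponceau S staining to check equal loading. Blots were blocked in 5% BSA and probed overnight at 4°C with anti-cathepsin D or anti-LC3B, then detected with peroxidase-conjugated anti-rabbit or anti-mouse IgG and enhanced chemiluminescence.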

[6] = tested on: LC3 in UMUC3 and J82 cells; experiment: LC3 conversion; type: cell-based, human; conditions: CLT1 25 µg/ml, 2% serum + FN, 24 hours
Method in brief: as §1

angiogenic endothelium = conditions: cited from earlier work
[7] = tested on: DU145, UMUC3 and J82 cells; experiment: LDH release with autophagy inhibitor, DU145, UMUC3, J82; type: cell-based, human; conditions: bafilomycin A1 40–400 nM added 1 hour prior to CLT1 (25 µg/ml) + FN, 24 hours
Method in brief: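 DU145, UMUC3 and J82 cells at about 50% confluence received 40 to 400 nmol/L bafilomycin A1 plus test peptide with fibronectin for 24 h. Cell death was measured as LDH release using a cytotoxicity detection kit. Values were normalized to background death of control cells treated without peptide in the same medium.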

[8] = tested on: bladder and prostate tumor cells; experiment: Internalization of fluorescein-CLT1 with fibronectin or fibrinogen; type: cell-based, human; conditions: FN or FG each 30 µg/ml
Method in brief: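 Cells were grown on vitronectin-coated coverslips and incubated 24 h with fluorescein-conjugated peptide in 2% serum with fibronectin or fibrinogen. They were then fixed in 4% paraformaldehyde and mounted in DAPI-containing medium. Internalization was scored by fluorescence microscopy at ×40 as the percentage of peptide-positive cells per optical field.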

[9] = tested on: human bladder (J82, T24, UMUC3, TCCSUP), prostate (DU145), kidney (RCC4), breast (MDA-MB-231) and lung (A549) tumor cell lines; experiment: LDH release cytotoxicity assay, panel of tumor cell lines; type: cell-based; conditions: without CLT1
DU145 cells [10] = experiment: Uptake of fluorescein-CLT1 by fluorescence microscopy, DU145; type: cell-based, human; conditions: nocodazole 10 µM, 24 hours, versus DMSO
Method in brief: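 DU145 cells were grown on vitronectin-coated coverslips and exposed 24 h to fluorescein-conjugated peptide alone or with nocodazole, with DMSO as vehicle. Cells were fixed in 4% paraformaldehyde and stained with DAPI. Uptake was scored by fluorescence microscopy at ×40 as the percentage of peptide-positive cells per optical field.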

CGLIIQKNEC (disulfide 1-10 (inferred)) [CLT1]
CLT1 concentration at which cytotoxicity reached a plateau (DU145 cells [1]; CLT1 7.5–150 µg/ml, 2% serum + 30 µg/ml fibronectin, 24 hours, LDH release): 75 µg/mL
cell death in the absence of plasma fibronectin (DU145 cells [1]; prostate tumor cells, FN-depleted serum): minimal cell death
cytotoxic activity in primary bladder epithelial cells [2]: largely inactive
cell death of bladder cancer cells [3]: extensive cell death
sensitivity to CLT1-induced cell death [4]: largely resistant
cathepsin D in cytoplasmic fraction (indicator for lysosome leakage) [5]: increased concentrations
LC3 conversion (autophagy marker) [6]: causes LC3 conversion
anti-angiogenic activity in vivo (angiogenic endothelium): strong anti-angiogenic activity

CO/C1=C\C(C)=C\[C@@H](C)[C@@H](O)[C@@H](C)C/C(C)=C/C=C/[C@H](OC)[C@@H]([C@@H](C)[C@@H](O)[C@H](C)[C@@]2(O)C[C@@H](O)[C@H](C)[C@@H](C(C)C)O2)OC1=O [bafilomycin A1, Bafilomycin A1]
effect on CLT1 cytotoxicity (LDH release) [7]: significantly reduced

fibrinogen
effect on CLT1 uptake / internalization [8]: largely prevents

fibronectin
effect of protein alone on tumor cell fate [9]: no effect
fibronectin concentration at which CLT1 cytotoxicity occurred (DU145 cells [1]; FN-depleted serum, CLT1 75 µg/ml, FN 3–100 µg/ml, within 24 hours, LDH release): 10 µg/mL
effect on CLT1 uptake / internalization [8]: supports

COC(=O)Nc1nc2ccc(C(=O)c3cccs3)cc2[nH]1 [nocodazole, reference compound]
effect on CLT1 cytotoxicity (LDH release) (DU145 cells [1]; nocodazole 10 µM, CLT1 75 µg/ml, 24 hours, versus DMSO): significantly reduced
effect on CLT1 uptake (DU145 cells [10]): inhibited
